Values belong to the molecule of their own block, whether it stands above or below them.
Assays:
HCT-15 = test: Cytotoxic activity against HCT 15 human colon tumor cell line, using sulforhodamine B (SRB) assay.; format: functional, cell-based
In short: (§1)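 In vitro sulforhodamine B (SRB) staining assay on human tumor cell lines. Values are reported as IC50 for cytotoxicity.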

SK-MEL-2 = test: Cytotoxic activity against SK-MEL-2 human melanoma cell line, using sulforhodamine B (SRB) assay.; format: functional, cell-based; in short: as §1
A549 = test: Cytotoxic activity against A 549 human lung tumor cell line, using sulforhodamine B (SRB) assay.; format: functional, cell-based; in short: as §1
SK-OV-3 = test: Cytotoxic activity against SKOV-3 human ovarian tumor cell line, using sulforhodamine B (SRB) assay.; format: functional, cell-based; in short: as §1
[1] = biological target: T1, DNA topoisomerase 1 (Homo sapiens) (UniProt P11387); test: Inhibitory activity against Topoisomerase I in supercoiled DNA unwinding assay method; Weak activity
T1 sequence (whole entry): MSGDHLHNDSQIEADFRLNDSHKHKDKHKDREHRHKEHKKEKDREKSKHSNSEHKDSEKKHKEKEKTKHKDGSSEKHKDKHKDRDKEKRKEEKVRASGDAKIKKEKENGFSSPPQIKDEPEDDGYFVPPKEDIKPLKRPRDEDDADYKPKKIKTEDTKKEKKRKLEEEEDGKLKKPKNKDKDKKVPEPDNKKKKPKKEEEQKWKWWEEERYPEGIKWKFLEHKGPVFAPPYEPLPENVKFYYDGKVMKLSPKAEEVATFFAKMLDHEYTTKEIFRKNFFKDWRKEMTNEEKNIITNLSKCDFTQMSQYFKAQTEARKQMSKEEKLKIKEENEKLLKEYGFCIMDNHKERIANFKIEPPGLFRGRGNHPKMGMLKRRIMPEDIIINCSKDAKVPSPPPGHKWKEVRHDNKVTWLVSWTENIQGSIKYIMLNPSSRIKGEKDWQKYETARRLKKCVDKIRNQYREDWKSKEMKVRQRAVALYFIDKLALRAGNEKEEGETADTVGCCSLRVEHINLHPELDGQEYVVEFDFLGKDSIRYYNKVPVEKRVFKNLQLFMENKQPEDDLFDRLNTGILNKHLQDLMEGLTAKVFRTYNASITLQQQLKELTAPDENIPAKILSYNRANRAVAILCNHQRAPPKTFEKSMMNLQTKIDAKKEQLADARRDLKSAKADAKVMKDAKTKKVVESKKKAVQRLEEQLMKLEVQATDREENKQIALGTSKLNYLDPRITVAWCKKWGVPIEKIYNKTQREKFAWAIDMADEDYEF

[2] = biological target: T1, DNA topoisomerase 1 (Homo sapiens); test: Inhibitory activity against Topoisomerase I was determined by the supercoiled DNA unwinding assay method; Greater activity than Camptothecin
OCI-AML2 [3] = test: Cytotoxic activity against wild type AML-2 leukemia cell line was determined; format: functional
OCI-AML2 [4] = test: Cytotoxic activity against D100 daunorubicin (100 nM) resistant AML-2 cell line was determined; format: functional
OCI-AML2 [5] = test: Cytotoxic activity against DX-100: doxorubicin (100 ng/mL) resistant AML-2 cell line was determined; format: functional

Compound: CC(=O)N[C@H]1CC[C@H](Nc2nc(-c3ccccc3)cc3ccccc23)CC1
IC50 (HCT-15): 253 µM | IC50 (SK-MEL-2): 183 µM | IC50 (A549): 145 µM | IC50 (SK-OV-3): 186 µM | Activity [1]: Weak activity

Compound: Nc1nc(-c2ccccc2)cc2ccccc12
IC50 (HCT-15): 1.87 µM | IC50 (SK-MEL-2): 1.48 µM | IC50 (A549): 2.73 µM | IC50 (SK-OV-3): 2.03 µM

Compound: CN1CCN(c2nc(-c3ccccc3)cc3ccccc23)CC1
IC50 (HCT-15): 13.9 µM | IC50 (SK-MEL-2): 14.5 µM | IC50 (A549): 13.6 µM | IC50 (SK-OV-3): 13.7 µM

Compound: N[C@H]1CC[C@H](Nc2nc(-c3ccccc3)cc3ccccc23)CC1
IC50 (HCT-15): 7.24 µM | IC50 (SK-MEL-2): 7.7 µM | IC50 (A549): 7.95 µM | IC50 (SK-OV-3): 4.36 µM

Compound: CCN1CCN(c2nc(-c3ccccc3)cc3cc(C)ccc23)CC1
IC50 (HCT-15): 2.42 µM | IC50 (SK-MEL-2): 11.9 µM | IC50 (A549): 18.2 µM | IC50 (SK-OV-3): 41.8 µM

Compound: Cc1ccccc1-c1cc2ccccc2c(N)n1
IC50 (HCT-15): 1.92 µM | IC50 (SK-MEL-2): 2.11 µM | IC50 (A549): 3.14 µM | IC50 (SK-OV-3): 1.81 µM

Compound: Cc1ccccc1-c1cc2ccccc2c(N[C@H]2CC[C@H](N)CC2)n1
IC50 (HCT-15): 7.65 µM | IC50 (SK-MEL-2): 6.45 µM | IC50 (A549): 10.2 µM | IC50 (SK-OV-3): 9.17 µM | Activity [1]: Weak activity

Compound: Cc1ccc2c(NCCN)nc(-c3ccccc3Cl)cc2c1
IC50 (HCT-15): > 300 µM | IC50 (SK-MEL-2): > 300 µM | IC50 (A549): > 300 µM | IC50 (SK-OV-3): > 300 µM | Activity [1]: Weak activity

Compound: CN1CCCN(c2nc(-c3ccc(Cl)cc3)cc3ccccc23)CC1
IC50 (HCT-15): 9.78 µM | IC50 (SK-MEL-2): 8.55 µM | IC50 (A549): 11.8 µM | IC50 (SK-OV-3): 20 µM

Compound: Cc1ccc(-c2cc3ccccc3c(N3CCCN(C)CC3)n2)cc1
IC50 (HCT-15): 7.84 µM | IC50 (SK-MEL-2): 6.18 µM | IC50 (A549): 1.22 µM | IC50 (SK-OV-3): 9.34 µM

Compound: Cc1ccc(-c2cc3ccccc3c(NCc3ccccc3)n2)cc1
IC50 (HCT-15): 171 µM | IC50 (SK-MEL-2): 133 µM | IC50 (A549): 168 µM | IC50 (SK-OV-3): 193 µM

Compound: Cc1cccc(-c2cc3ccccc3c(NCc3ccccc3)n2)c1
IC50 (HCT-15): 108 µM | IC50 (SK-MEL-2): 85 µM | IC50 (A549): 103 µM | IC50 (SK-OV-3): 168 µM | Activity [1]: Weak activity

Compound: CN1CCCN(c2nc(-c3ccc(Br)cc3)cc3ccccc23)CC1
IC50 (HCT-15): 5.26 µM | IC50 (SK-MEL-2): 4.12 µM | IC50 (A549): 6.04 µM | IC50 (SK-OV-3): 3.85 µM

Compound: Cc1ccc2c(NCc3ccccc3)nc(-c3ccccc3)cc2c1
IC50 (HCT-15): 64.2 µM | IC50 (SK-MEL-2): 94.4 µM | IC50 (A549): 122 µM | IC50 (SK-OV-3): 156 µM

Compound: CCN1CCN(c2nc(-c3ccccc3C)cc3cc(C)ccc23)CC1
IC50 (HCT-15): 8.65 µM | IC50 (SK-MEL-2): 12.8 µM | IC50 (A549): 21 µM | IC50 (SK-OV-3): 62 µM

Compound: c1ccc(CNc2nc(-c3ccccc3)cc3ccccc23)cc1
IC50 (HCT-15): 87.4 µM | IC50 (SK-MEL-2): 83 µM | IC50 (A549): 177 µM | IC50 (SK-OV-3): 102 µM | Activity [1]: Weak activity

Compound: Cc1ccc2c(N3CCCN(C)CC3)nc(-c3ccccc3C)cc2c1
IC50 (HCT-15): 1.2 µM | IC50 (SK-MEL-2): 0.99 µM | IC50 (A549): 0.44 µM | IC50 (SK-OV-3): 0.7 µM

Compound: COc1cccc2c1C(=O)c1c(O)c3c(c(O)c1C2=O)C[C@@](O)(C(=O)CO)C[C@@H]3O[C@H]1C[C@H](N)[C@H](O)[C@H](C)O1 [DOXORUBICIN]
Cytotoxicity (OCI-AML2 [3]): 0.01 µg/mL | IC50 (HCT-15): 1.67 µM | IC50 (SK-MEL-2): 4.78 µM | Cytotoxicity (OCI-AML2 [4]): 1.93 µg/mL | Cytotoxicity (OCI-AML2 [5]): 3.2 µg/mL | IC50 (SK-OV-3): 1.17 µM

Compound: Cc1ccc2c(N)nc(-c3ccccc3C)cc2c1.Cl
Cytotoxicity (OCI-AML2 [3]): 0.0078 µg/mL | IC50 (HCT-15): 0.17 µM | IC50 (SK-MEL-2): 0.14 µM | IC50 (A549): 0.17 µM | Activity (OCI-AML2 [4]): 0.0027 µg/mL | Cytotoxicity (OCI-AML2 [5]): 0.0056 µg/mL | IC50 (SK-OV-3): 0.21 µM

Compound: COc1cccc2c1C(=O)c1c(O)c3c(c(O)c1C2=O)C[C@@](O)(C(C)=O)C[C@@H]3O[C@H]1C[C@H](N)[C@H](O)[C@H](C)O1 [DAUNORUBICIN]
Cytotoxicity (OCI-AML2 [3]): 0.001 µg/mL | Cytotoxicity (OCI-AML2 [4]): 0.52 µg/mL | Cytotoxicity (OCI-AML2 [5]): 0.43 µg/mL

The next lines start with results.

Activity [1]: Weak activity
Compound: CN1CCCN(c2nc(-c3cccc4ccccc34)cc3ccccc23)CC1
IC50 (HCT-15): 1.93 µM | IC50 (SK-MEL-2): 1.98 µM | IC50 (A549): 0.52 µM | IC50 (SK-OV-3): 3.64 µM

Activity [1]: Weak activity
Compound: CCN1CCN(c2nc(-c3ccccc3)cc3ccccc23)CC1
IC50 (HCT-15): 7.22 µM | IC50 (SK-MEL-2): 95.7 µM | IC50 (A549): 55.4 µM | IC50 (SK-OV-3): 68.9 µM

Activity [1]: Weak activity
Compound: Cc1cccc(-c2cc3cc(C)ccc3c(NCc3ccccc3)n2)c1
IC50 (HCT-15): 111 µM | IC50 (SK-MEL-2): 88.7 µM | IC50 (A549): 171 µM | IC50 (SK-OV-3): 146 µM

Activity [2]: Greater activity than Camptothecin
Compound: Cc1ccc2c(NCCN)nc(-c3ccccc3)cc2c1
IC50 (HCT-15): > 300 µM | IC50 (SK-MEL-2): > 300 µM | IC50 (A549): > 300 µM | IC50 (SK-OV-3): > 300 µM

Activity [2]: Greater activity than Camptothecin
Compound: CCN1CCN(c2nc(-c3ccccc3Cl)cc3cc(C)ccc23)CC1
IC50 (HCT-15): 5.58 µM | IC50 (SK-MEL-2): 5.58 µM | IC50 (A549): 13.4 µM | IC50 (SK-OV-3): 195 µM

Activity [1]: Weak activity
Compound: CCN1CCN(c2nc(-c3ccc(C)cc3)cc3cc(C)ccc23)CC1
IC50 (HCT-15): 8.07 µM | IC50 (SK-MEL-2): 14.4 µM | IC50 (A549): 26.9 µM | IC50 (SK-OV-3): 63.4 µM

Activity [2]: Greater activity than Camptothecin
Compound: CN1CCCN(c2nc(-c3ccccc3)cc3ccccc23)CC1
IC50 (HCT-15): 11.1 µM | IC50 (SK-MEL-2): 8.38 µM | IC50 (A549): 10.8 µM | IC50 (SK-OV-3): 17 µM

Activity [1]: Weak activity
Compound: Cc1ccc2c(NCCN)nc(-c3ccccc3C)cc2c1
IC50 (HCT-15): > 300 µM | IC50 (SK-MEL-2): > 300 µM | IC50 (A549): > 300 µM | IC50 (SK-OV-3): > 300 µM

Activity [1]: Weak activity
Compound: Cc1cccc(-c2cc3ccccc3c(N3CCCN(C)CC3)n2)c1
IC50 (HCT-15): 9.2 µM | IC50 (SK-MEL-2): 8.85 µM | IC50 (A549): 8.57 µM | IC50 (SK-OV-3): 8.22 µM

Activity [2]: Greater activity than Camptothecin
Compound: Cc1ccc(-c2cc3cc(C)ccc3c(NCCN)n2)cc1
IC50 (HCT-15): > 300 µM | IC50 (SK-MEL-2): > 300 µM | IC50 (A549): > 300 µM | IC50 (SK-OV-3): > 300 µM

Source: ChEMBL document CHEMBL1136495, “Synthesis of new 3-arylisoquinolinamines: effect on topoisomerase I inhibition and cytotoxicity” (Bioorg Med Chem Lett, 2003)
